From paper PMC5111764 (Journal of Clinical Pharmacology, 2016)
Like-named read-outs stand apart in the source and are kept apart here.

What was measured:
[1] = rats and dogs; cited from earlier work
[2] = assay type: in vivo; details: male, human, plasma, po
Method in brief: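 In an alternating-panel design (panels A and B), each panel had 6 active and 2 placebo subjects. Single oral doses of 0.5–400 mg were given after an overnight fast, with at least 2 weeks of washout. Blood went into K2EDTA and was spun at 1000–1300g, 4–10°C, for 10 min, then stored at –20°C. Plasma was extracted liquid-liquid with a stable-isotope internal standard and assayed by LC/MS/MS with turbo ionspray (range 1.0–1000 ng/mL). Parameters came from individual concentration-time curves at actual sampling times.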

[3] = molecular target: T1, plasma DPP-4 activity (Homo sapiens, UniProt P27487); experiment: Study 1: inhibition of plasma DPP-4 activity after single doses; assay type: in vivo
T1 sequence (P27487 39-766): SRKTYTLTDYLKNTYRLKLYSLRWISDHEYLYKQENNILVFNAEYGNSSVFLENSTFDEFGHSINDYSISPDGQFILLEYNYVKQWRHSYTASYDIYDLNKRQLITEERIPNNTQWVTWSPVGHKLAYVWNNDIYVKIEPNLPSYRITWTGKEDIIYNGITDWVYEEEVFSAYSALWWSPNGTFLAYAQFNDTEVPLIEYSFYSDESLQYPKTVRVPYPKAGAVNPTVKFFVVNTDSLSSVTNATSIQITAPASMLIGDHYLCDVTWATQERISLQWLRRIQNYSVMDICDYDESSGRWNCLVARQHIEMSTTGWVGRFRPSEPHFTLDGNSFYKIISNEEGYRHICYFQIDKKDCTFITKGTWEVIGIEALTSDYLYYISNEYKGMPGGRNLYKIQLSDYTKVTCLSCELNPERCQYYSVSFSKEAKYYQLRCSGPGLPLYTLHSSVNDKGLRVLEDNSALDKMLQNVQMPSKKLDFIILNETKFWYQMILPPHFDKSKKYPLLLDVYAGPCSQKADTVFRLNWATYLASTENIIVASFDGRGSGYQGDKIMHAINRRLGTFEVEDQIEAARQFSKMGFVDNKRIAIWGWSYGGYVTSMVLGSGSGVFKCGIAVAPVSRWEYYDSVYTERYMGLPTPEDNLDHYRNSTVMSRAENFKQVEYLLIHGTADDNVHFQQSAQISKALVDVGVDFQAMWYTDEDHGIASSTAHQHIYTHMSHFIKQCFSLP
Method in brief: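 Healthy subjects got single oral doses of 0.5–400 mg or placebo. Blood went into EDTA tubes and was spun at 1700g for 10 min at 4°C, then stored at –20°C or below. Plasma was incubated with glycyl-prolyl-paranitroanilide, and absorbance increase at 390 nm was read from 4 to 14 min (LOQ 0.6 mOD/min). Inhibition is the % change from the period-1 predose baseline. The 168-h values came from a linear mixed-effects model (treatment fixed, subject random).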

[4] = Study 1 panel C: effect of a high-fat breakfast on single-dose pharmacokinetics; assay type: in vivo, human; details: single dose 10 mg
Method in brief: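 Panel C had 8 subjects, 6 on 10 mg test compound and 2 on placebo, in a 2-period fixed sequence. Dosing was fasted in period 1 and after a standard high-fat breakfast (55.6 g fat, 55 g carbohydrate, 31.1 g protein) in period 2. Washout was at least 2 weeks. Plasma was assayed by LC/MS/MS (LLOQ 1.0 ng/mL). Log-transformed parameters were compared fed/fasted as GMR with 90% CI.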

[5] = molecular target: T1, plasma DPP-4 activity; experiment: PK/PD Emax model of DPP-4 inhibition vs omarigliptin plasma concentration; assay type: in vivo
[6] = ref unpublished data; cited from earlier work
[7] = Safety and tolerability in healthy subjects; assay type: in vivo, human; details: single and multiple doses
Method in brief: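 Healthy adults got single rising oral doses or 3 once-weekly oral doses, versus placebo. Physical exams, vital signs and 12-lead ECGs (QTc, PR) were done before dosing, after dosing and at the poststudy visit. So were labs (hematology, serum chemistry including transaminases, urinalysis). Glucometer readings were taken often over 24 h after each single dose or the last multiple dose. Adverse experiences were graded for intensity, duration, seriousness, outcome and drug relation.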

[8] = PK/QTc relationship: linear mixed-effects model of QTcF vs plasma concentration; assay type: in vivo, human; details: Cmax of 10 μM
Method in brief: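 In study 1, single rising oral doses ran from 0.5 to 400 mg under fasting. ECGs came from 5-lead cardiac telemetry and 12-lead recordings, paired with PK sampling. The averaged triplicate QTcF at each time point (dependent) was matched to plasma drug concentration (independent). These were fitted by a linear mixed-effects model with slope and intercept, and the slope was tested against zero. Prolongation was predicted from the fitted slope.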

[9] = tested on: active GLP-1; experiment: Study 2: weighted average augmentation; assay type: in vivo, human; details: healthy subjects (abstract)
Method in brief: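 Once-weekly oral dosing ran days 1, 8 and 15 against placebo. On day 15, standard meals were given at 4 and 10 h post-dose, with the 4-h sample drawn before the meal. Plasma active GLP-1 (7-36 and 7-37 amides) was measured by electrochemiluminescent immunoassay. Capture was with an antibody to amino acid 7, and detection with antibodies to the C-terminal residues 36/37. WAA was taken through 2 h after each meal and analysed by ANOVA versus placebo.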

[10] = tested on: plasma DPP-4 activity; details: lean mice, 0.3 mg/kg dose; cited from earlier work
[11] = assay type: in vivo, human; details: for fe, fraction of dose excreted in urine: Day 15, 168-hour collection; for half-life / CL renal: male, human, oral; for half-life: plasma; for CL renal: urine and plasma
Method in brief: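 Serial panels got 10, 25, 50 or 100 mg orally once weekly on days 1, 8 and 15, with 6 active and 2 placebo per panel. Plasma was assayed by LC/MS/MS (LLOQ 1.0 ng/mL). Urine was fortified with 0.2% Tween 20, protein-precipitated and assayed by LC/MS/MS (range 40.0–40,000 ng/mL). Ae is the sum of concentration × volume per interval, fe is Ae/dose and CLr is Ae/AUC. Accumulation is the day 15/day 1 GMR with 90% CI from a log-transformed mixed-effects model.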

[12] = ref unpublished data; cited from earlier work; remark: listed apart in the source

CS(=O)(=O)n1cc2c(n1)CN([C@H]1CO[C@H](c3cc(F)ccc3F)[C@@H](N)C1)C2 [omarigliptin]
bioavailability [1]: nearly complete | Tmax [2]: 0.75 to 4 h | Cmax ([2]; 0.5 mg): 6.5 nM | Tmax ([2]; 0.5 mg): 0.75 h | AUC(0-inf) ([2]; 1.5 mg): 1.7 µM·h | Cmax ([2]; 1.5 mg): 20.7 nM | Tmax ([2]; 1.5 mg): 1 h | AUC(0-inf) ([2]; 5 mg): 5.3 µM·h | Cmax ([2]; 5 mg): 88.2 nM | Tmax ([2]; 5 mg): 2 h | AUC(0-inf) ([2]; 12.5 mg): 12 µM·h | Cmax ([2]; 12.5 mg): 219 nM | Tmax ([2]; 12.5 mg): 4 h | AUC(0-inf) ([2]; 25 mg): 22.5 µM·h | Cmax ([2]; 25 mg): 484 nM | Tmax ([2]; 25 mg): 0.75 h | AUC(0-inf) ([2]; 50 mg): 41.6 µM·h | Cmax ([2]; 50 mg): 904 nM | Tmax ([2]; 50 mg): 1.5 h | AUC(0-inf) ([2]; 100 mg): 86.9 µM·h | Cmax ([2]; 100 mg): 2210 nM | Tmax ([2]; 100 mg): 0.75 h | AUC(0-inf) ([2]; 200 mg): 162 µM·h | Cmax ([2]; 200 mg): 3850 nM | Tmax ([2]; 200 mg): 1.5 h | AUC(0-inf) ([2]; 400 mg): 335 µM·h | Cmax ([2]; 400 mg): 9290 nM | Tmax ([2]; 400 mg): 1 h | percentage inhibition of DPP-4 activity 168 hours postdose (point estimate) ([3]; single dose 0.5 mg): 32.2% | percentage inhibition of DPP-4 activity 168 hours postdose (point estimate) ([3]; single dose 400 mg): 96.7% | difference in overall absorption in the presence and absence of a high-fat breakfast [4]: No difference | Hill slope γ ([5]; Emax model, single doses, SE 0.03): 1.1 | Emax ([5]; read-out: Emax, maximum inhibition of plasma DPP-4 activity): 96.8% | permeability [6]: high | tolerability ([7]; healthy adults): generally well tolerated | clinical or laboratory adverse experiences of hypoglycemia [7]: no reports | serious clinical or laboratory adverse experiences or discontinuation because of a clinical adverse experience [7]: No subject | margin to the clinical dose of 25 mg [8]: ~20 fold | increase in weighted average postprandial active GLP-1 [9]: ~2 fold | inhibition of plasma DPP-4 activity [10]: ~85% | fe, fraction of dose excreted in urine ([11]; 10 mg once weekly): 70.1 (14.1) % | fe, fraction of dose excreted in urine ([11]; 25 mg once weekly): 57.5 (15.7) % | fe, fraction of dose excreted in urine ([11]; 50 mg once weekly): 73.6 (4.3) % | fe, fraction of dose excreted in urine ([11]; 100 mg once weekly): 72.2 (7.7) % | steady state achieved following the second dosing ([11]; all treatments 10 to 100 mg once weekly): more than 80% | half-life ([11]; 10 mg): 83.2 h | half-life ([11]; 25 mg): 66.7 h | half-life ([11]; 50 mg): 48.3 h | half-life ([11]; 100 mg): 41.7 h | CL renal [11]: 26.7 to 35 mL/min | CL renal ([11]; 10 mg): 33.3 mL/min | CL renal ([11]; 25 mg): 26.7 mL/min | CL renal ([11]; 50 mg): 31.7 mL/min | CL renal ([11]; 100 mg): 35 mL/min | solubility [12]: high
